Results from ChEMBL document CHEMBL3232782, “1,2,3,4,8,9,10,11-octahydrobenzo[j]phenanthridine-7,12-diones as new leads against Mycobacterium tuberculosis” (J Med Chem, 2014).
In brackets after ≈: the same amount, converted by molar mass.

Each compound was assayed on Mycobacterium tuberculosis variant bovis (assay: Antimycobacterial activity against Mycobacterium bovis AN5 expressing luciferase assessed as growth inhibition after 6 days by luminometry). Settings: AN5, 144 h.
Type: functional
Summary of the method: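 Strains carried pSMT1 luxAB reporter plasmid. DMSO stocks 10 mM, serially diluted in 7H9 + 10% FCS, triplicate wells. Filtered bacterial suspension at 50 000 RLU/mL. Luminescence read after 6 days using 1% n-decanal substrate. […] Growth temperatures: M.tb 37 °C; M. avium and M. bovis 39 °C.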

| SMILES | MIC [µM] |
| --- | --- |
| CC(C)(C)C1CCc2ncc3c(c2C1)C(=O)C1=C(C3=O)C2CCC1C2 (centres undefined) | 0.78 (≈ 0.262 µg/mL) |
| CCOC(=O)C1CCc2ncc3c(c2C1)C(=O)C1=C(C3=O)C2CCC1C2 (centres undefined) | 0.09 (≈ 0.0316 µg/mL) |
| CCOC(=O)C1CCc2ncc3c(c2C1)C(=O)C1=C(C3=O)C2CCC1CC2 (centres undefined) | 0.57 (≈ 0.208 µg/mL) |
| NNC(=O)c1ccncc1 [ISONIAZID] | 0.08 (≈ 0.011 µg/mL) |
